Measurements from ChEMBL document CHEMBL5316288, “Synthetic Strategies for Improving Solubility: Optimization of Novel Pyrazolo[1,5-a]pyrimidine CFTR Activator That Ameliorates Dry Eye Disease” (J Med Chem, 2023).
≈ marks a conversion by molar mass, not a printed value.

Columns and labels:
[1] = Cmax in New Zealand White Rabbit conjunctiva at 0.1 mg per eye, TOP and measured upto 72 hrs by LC-MS/MS analysis; assay type: ADME, tissue-based, Oryctolagus cuniculus; set-up: dose 0.1 mg, time < 72 hrs, route top; conditions: topical or ocular
Method in brief: (§1)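 Male New Zealand White rabbits each received a single topical eye drop of 0.1 mg/eye, formulated in 5% polyoxyl 35 castor oil in sodium phosphate buffer. Plasma, tear, cornea, conjunctiva and retina were sampled from one eye at 0.5, 1, 4, 8, 12, 24, 48 and 72 h. Levels were measured by LC-MS/MS in tear and tissue homogenates. Parameters came from non-compartmental analysis of composite means, n = 3.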

[2] = AUClast in New Zealand White Rabbit conjunctiva at 0.1 mg per eye, TOP and measured upto 72 hrs by LC-MS/MS analysis; assay type: ADME, tissue-based, Oryctolagus cuniculus; set-up: time < 72 hrs, dose 0.1 mg, route top; conditions: topical or ocular; method in brief: as §1
[3] = AUClast in New Zealand White Rabbit eye tear at 0.1 mg per eye, TOP and measured upto 72 hrs by LC-MS/MS analysis; assay type: ADME, tissue-based, Oryctolagus cuniculus, Secretion of lacrimal gland; set-up: dose 0.1 mg, time < 72 hrs, route top; conditions: in vivo, topical_or_ocular; method in brief: as §1
[4] = Cytotoxicity against human Conjunctival epithelial cells assessed as reduction in cell viability at 30 uM incubated for 48 hrs with medium changed every 12 hrs by MTS assay; assay type: toxicity, cell-based
Method in brief: (§2)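 Immortalized human corneal or conjunctival epithelial cells were plated and, after 24 h, exposed to 30 μM compound for 48 h. DMSO served as control and 0.01% Triton X-100 as the lysis control. Medium and compound were renewed every 12 h. Viability was read by MTS, 1 h incubation, absorbance at 490 nm; n = 3.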

[5] = Solubility of compound in PBS at 7.5 at 0.5 mg/ml incubated for 90 mins by LC-MS/MS analysis; assay type: physicochemical; conditions: PBS, pH 7.5
Method in brief: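 Thermodynamic solubility: compound at 0.5 mg/mL in isotonic phosphate-buffered saline, pH 7.5, vortexed for 90 min. The solution was then filtered sequentially through 0.45, 1.2 and 5.0 μm filters. Concentration was measured by LC-MS/MS against a ≥6-point internal-standard calibration curve (weighted 1/x linear or quadratic) and back-calculated.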

[6] = AUC (0 to infinity) in New Zealand White Rabbit eye tear at 0.1 mg per eye, TOP and measured upto 72 hrs by LC-MS/MS analysis; assay type: ADME, tissue-based, Oryctolagus cuniculus, Secretion of lacrimal gland; set-up: time < 72 hrs, dose 0.1 mg, route top; conditions: in vivo, topical_or_ocular; method in brief: as §1
[7] = Cytotoxicity against human Corneal epithelial cells assessed as reduction in cell viability at 30 uM incubated for 48 hrs with medium changed every 12 hrs by MTS assay; assay type: toxicity, cell-based; method in brief: as §2
[8] = AUC (0 to infinity) in New Zealand White Rabbit cornea at 0.1 mg per eye, TOP and measured upto 72 hrs by LC-MS/MS analysis; assay type: ADME, tissue-based, Oryctolagus cuniculus; set-up: time < 72 hrs, dose 0.1 mg, route top; conditions: topical or ocular; method in brief: as §1
[9] = Tmax in New Zealand White Rabbit cornea at 0.1 mg per eye, TOP and measured upto 72 hrs by LC-MS/MS analysis; assay type: ADME, tissue-based, Oryctolagus cuniculus; conditions: in vivo, topical_or_ocular; method in brief: as §1
[10] = AUClast in New Zealand White Rabbit cornea at 0.1 mg per eye, TOP and measured upto 72 hrs by LC-MS/MS analysis; assay type: ADME, tissue-based, Oryctolagus cuniculus; set-up: dose 0.1 mg, time < 72 hrs, route top; conditions: topical or ocular; method in brief: as §1
[11] = Half life in New Zealand White Rabbit conjunctiva at 0.1 mg per eye, TOP and measured upto 72 hrs by LC-MS/MS analysis; assay type: ADME, tissue-based, Oryctolagus cuniculus; conditions: in vivo, topical_or_ocular; method in brief: as §1
[12] = Half life in New Zealand White Rabbit eye tear at 0.1 mg per eye, TOP and measured upto 72 hrs by LC-MS/MS analysis; assay type: ADME, tissue-based, Oryctolagus cuniculus, Secretion of lacrimal gland; conditions: in vivo, topical_or_ocular; method in brief: as §1
[13] = Cmax in New Zealand White Rabbit cornea at 0.1 mg per eye, TOP and measured upto 72 hrs by LC-MS/MS analysis; assay type: ADME, tissue-based, Oryctolagus cuniculus; set-up: dose 0.1 mg, time < 72 hrs, route top; conditions: topical or ocular; method in brief: as §1
[14] = AUC (0 to 24 hrs) in New Zealand White Rabbit eye tear at 0.1 mg per eye, TOP and measured upto 72 hrs by LC-MS/MS analysis; assay type: ADME, tissue-based, Oryctolagus cuniculus, Secretion of lacrimal gland; set-up: dose 0.1 mg, time < 72 hrs, route top; conditions: in vivo, topical_or_ocular; method in brief: as §1
[15] = Tlast in New Zealand White Rabbit cornea at 0.1 mg per eye, TOP and measured upto 72 hrs by LC-MS/MS analysis; assay type: ADME, tissue-based, Oryctolagus cuniculus; conditions: in vivo, topical_or_ocular; method in brief: as §1
[16] = Cmax in New Zealand White Rabbit eye tear at 0.1 mg per eye, TOP and measured upto 72 hrs by LC-MS/MS analysis; assay type: ADME, tissue-based, Oryctolagus cuniculus, Secretion of lacrimal gland; set-up: time < 72 hrs, dose 0.1 mg, route top; conditions: in vivo, topical_or_ocular; method in brief: as §1
[17] = AUC (0 to 24 hrs) in New Zealand White Rabbit cornea at 0.1 mg per eye, TOP and measured upto 72 hrs by LC-MS/MS analysis; assay type: ADME, tissue-based, Oryctolagus cuniculus; set-up: dose 0.1 mg, time < 72 hrs, route top; conditions: topical or ocular; method in brief: as §1
[18] = Half life in New Zealand White Rabbit cornea at 0.1 mg per eye, TOP and measured upto 72 hrs by LC-MS/MS analysis; assay type: ADME, tissue-based, Oryctolagus cuniculus; conditions: in vivo, topical_or_ocular; method in brief: as §1
[19] = Tmax in New Zealand White Rabbit conjunctiva at 0.1 mg per eye, TOP and measured upto 72 hrs by LC-MS/MS analysis; assay type: ADME, tissue-based, Oryctolagus cuniculus; conditions: in vivo, topical_or_ocular; method in brief: as §1
[20] = Tlast in New Zealand White Rabbit eye tear at 0.1 mg per eye, TOP and measured upto 72 hrs by LC-MS/MS analysis; assay type: ADME, tissue-based, Oryctolagus cuniculus, Secretion of lacrimal gland; conditions: in vivo, topical_or_ocular; method in brief: as §1
[21] = Tlast in New Zealand White Rabbit conjunctiva at 0.1 mg per eye, TOP and measured upto 72 hrs by LC-MS/MS analysis; assay type: ADME, tissue-based, Oryctolagus cuniculus; conditions: in vivo, topical_or_ocular; method in brief: as §1
[22] = AUC (0 to infinity) in New Zealand White Rabbit conjunctiva at 0.1 mg per eye, TOP and measured upto 72 hrs by LC-MS/MS analysis; assay type: ADME, tissue-based, Oryctolagus cuniculus; set-up: time < 72 hrs, dose 0.1 mg, route top; conditions: topical or ocular; method in brief: as §1
[23] = AUC (0 to 24 hrs) in New Zealand White Rabbit conjunctiva at 0.1 mg per eye, TOP and measured upto 72 hrs by LC-MS/MS analysis; assay type: ADME, tissue-based, Oryctolagus cuniculus; set-up: dose 0.1 mg, time < 72 hrs, route top; conditions: topical or ocular; method in brief: as §1

COc1ccc(-c2ccnc3cc(C(=O)N4CCN(C(=O)c5ccccc5)[C@@H](C)C4)nn23)cc1OC
Cmax [1]: 793 ng/mL | AUC(0-t) at 72 h [2]: 9820 ng·h/mL | AUClast [3]: 16573 ng·h/mL | Activity [4]: Non-Toxic | solubility thermodynamic at 1.5 h [5]: 134 µM (≈ 65.3 µg/mL) | AUC [6]: 18750 ng·h/mL | Activity [7]: Non-Toxic | AUC(0-inf) [8]: 35800 ng·h/mL | Tmax [9]: 0.5 h | AUC(0-t) at 72 h [10]: 28300 ng·h/mL | t1/2 [11]: 40.6 h | t1/2 [12]: 29.8 h | Cmax [13]: 7840 ng/mL | AUC [14]: 7952 ng·h/mL | Tlast [15]: 72 h | Cmax [16]: 749 ng/mL | AUC(0-t) at 72 h [17]: 19400 ng·h/mL | t1/2 [18]: 23.1 h | Tmax [19]: 0.5 h | Tlast [20]: 72 h | Tlast [21]: 72 h | AUC(0-inf) [22]: 13700 ng·h/mL | AUC(0-t) at 72 h [23]: 4730 ng·h/mL
